Drawing on ChEMBL document CHEMBL4321819, “Simple Structural Modifications Converting a Bona fide MDM2 PROTAC Degrader into a Molecular Glue Molecule: A Cautionary Tale in the Design of PROTAC Degraders” (J Med Chem, 2019), this text covers Activity, IC50 and fold change for 1 molecule.

Experiment [1] has as its target T1, Protein cereblon/Eukaryotic peptide chain release factor GTP-binding subunit ERF3A/DNA damage-binding protein 1/Cullin-4A (Homo sapiens) (UniProt Q96SW2+Q16531+Q13619+P15170). The experiment is described as follows: Protac activity at GSPT1/CUL4/DDB1/CRBN in human RS4:11 cells expressing wild type p53 assessed as effect on GSPT1 mRNA level after 3 hrs by qRT-PCR analysis. Format: cell-based. In short, it runs like this:
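Total RNA taken from treated cells at the indicated time points. RNA concentration measured on a plate reader. GSPT1 mRNA quantified by qRT-PCR. Data are mean ± standard error from at least three independent experiments.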

The target of experiment [2] is T2, Eukaryotic peptide chain release factor GTP-binding subunit ERF3A (Homo sapiens, UniProt P15170). The experiment is described as follows: Induction of GSPT1 degradation in human MDA-MB-468 cells transfected with CRBN siRNA LQ-021086-10-0002 assessed as decrease in GSPT1 protein level at 0.1 uM after 2 to 24 hrs by Western blot analysis. Format: cell-based. In short, it runs like this: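 MDA-MB-231 or MDA-MB-468 cells transfected 2 days with CRBN siRNA (Lipofectamine RNAiMAX; non-targeting siRNA as control), then exposed to 0.1 μM for 2 h or 24 h. Cell culture was RPMI 1640 with 10% FBS at 37 °C, 5% CO2. GSPT1 and cereblon protein were probed by Western blot.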
T2 sequence (P15170 whole entry): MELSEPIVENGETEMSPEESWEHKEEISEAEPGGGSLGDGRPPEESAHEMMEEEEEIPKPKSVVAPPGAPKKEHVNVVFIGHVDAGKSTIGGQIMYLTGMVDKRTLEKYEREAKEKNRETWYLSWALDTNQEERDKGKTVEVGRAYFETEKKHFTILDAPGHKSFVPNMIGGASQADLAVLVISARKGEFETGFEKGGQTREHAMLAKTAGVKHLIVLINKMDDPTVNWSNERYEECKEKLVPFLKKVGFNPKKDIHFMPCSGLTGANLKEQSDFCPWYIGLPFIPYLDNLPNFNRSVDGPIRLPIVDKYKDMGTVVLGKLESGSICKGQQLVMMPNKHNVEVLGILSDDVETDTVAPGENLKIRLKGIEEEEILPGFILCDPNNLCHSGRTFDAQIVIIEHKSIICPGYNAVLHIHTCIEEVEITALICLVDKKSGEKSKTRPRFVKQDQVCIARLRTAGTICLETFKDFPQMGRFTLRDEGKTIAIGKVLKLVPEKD
(A western blot detects proteins with antibodies after separation by electrophoresis.)

The target of experiment [3] is T3, E3 ubiquitin-protein ligase Mdm2 (Homo sapiens, UniProt Q00987). The experiment is described as follows: Displacement of PMDM6-F fluorescent probe from human recombinant His-tagged MDM2 (1 to 118 residues) after 15 mins by fluorescence polarization assay. In short, it runs like this: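 Recombinant human His-tagged MDM2 (residues 1–118) with a FAM-labelled p53-based peptide as fluorescent probe; competitive fluorescence-polarization binding. Mean ± standard error from at least three independent experiments.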
Target sequence in this assay (Q00987 whole entry, the tested form may be a part): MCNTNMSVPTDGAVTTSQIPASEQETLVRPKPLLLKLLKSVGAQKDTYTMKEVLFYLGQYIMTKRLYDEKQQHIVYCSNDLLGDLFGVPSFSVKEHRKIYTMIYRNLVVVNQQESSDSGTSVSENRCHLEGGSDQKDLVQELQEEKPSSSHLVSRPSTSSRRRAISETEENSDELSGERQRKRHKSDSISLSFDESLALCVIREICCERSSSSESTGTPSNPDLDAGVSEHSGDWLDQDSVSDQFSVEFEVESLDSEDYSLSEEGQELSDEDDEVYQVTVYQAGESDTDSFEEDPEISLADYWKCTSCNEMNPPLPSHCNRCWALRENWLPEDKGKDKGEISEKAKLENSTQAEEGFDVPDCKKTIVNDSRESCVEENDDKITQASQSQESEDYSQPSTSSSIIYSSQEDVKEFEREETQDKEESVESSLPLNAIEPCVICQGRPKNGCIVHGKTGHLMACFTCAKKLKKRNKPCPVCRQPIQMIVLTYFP
In general terms: Polarisation of emitted light reports the rotation of a fluorescent probe.

Experiment [4] has as its target T2, Eukaryotic peptide chain release factor GTP-binding subunit ERF3A. The experiment is described as follows: Induction of GSPT1 degradation in human RS4:11 cells at 0.1 uM pretreated with Nedd8 inhibitor MLN4924 followed by compound treatment after 2 hrs by Western blot analysis.
Experiment [5] deals with T1, Protein cereblon/Eukaryotic peptide chain release factor GTP-binding subunit ERF3A/DNA damage-binding protein 1/Cullin-4A (Homo sapiens). The experiment is described as follows: Protac activity at GSPT1/CUL4/DDB1/CRBN in human RS4:11 cells expressing wild type p53 assessed as decrease in GSPT1 protein level measured upto 24 hrs by Western blot analysis. Format: cell-based. In short, it runs like this: (§1)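 RS4;11 (wild-type p53) or RS4;11/IRMI-2 (MDM2 inhibitor-resistant derivative, mutant p53) cells kept in RPMI 1640 with 10% FBS at 37 °C, 5% CO₂. 2×10^6 cells/well treated at the indicated concentrations and times, then lysed in ice-cold lysis buffer with protease inhibitor. GSPT1 detected by Western blot with a specific antibody.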

A further experiment relates to MV4-11. The experiment is described as follows: Antiproliferative activity against human MV4-11 cells expressing wild type p53 assessed as cell growth inhibition after 4 days by WST-8 assay. Format: functional, cell-based. Conditions: MV4-11, 96 h. In short, it runs like this:
(§2)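 Leukemia cells seeded at 10000–20000 cells/well, breast cancer lines at 5000–10000 cells/well. Serially diluted compound added, then 4 days at 37 °C, 5% CO2. Growth read with WST-8 reagent after at least 1 h, absorbance at 450 nm. RS4;11, MOLM-13 and breast lines were grown in RPMI 1640; MV-4-11 and HL-60 in IMDM; all with 10% FBS. Mean ± SE, at least three independent experiments.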

Experiment [6] deals with T3, E3 ubiquitin-protein ligase Mdm2. The experiment is described as follows: Induction of MDM2 degradation in human RS4:11 cells assessed as upregulation of p53 at 1 to 30 nM after 2 hrs by Western blot analysis. Format: cell-based. In short, it runs like this: (§3)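 Western blots of MDM2 and p53 protein were run on RS4;11 cells (wild-type p53) in RPMI 1640 with 10% FBS. 2×10^6 cells/well were treated at the indicated concentrations for 1 h or 2 h. Lysis was in ice-cold buffer with protease inhibitor, followed by probing with specific antibodies.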
Target sequence in this assay (Q00987 whole entry, looked up, the tested form may be a part): as the sequence (Q00987 whole entry, the tested form may be a part) above

The target of experiment [7] is T1, Protein cereblon/Eukaryotic peptide chain release factor GTP-binding subunit ERF3A/DNA damage-binding protein 1/Cullin-4A (Homo sapiens). The experiment is described as follows: Protac activity at GSPT1/CUL4/DDB1/CRBN in human RS4:11/IRMI-2 cells harboring p53 hotspot mutation Y236H/R249G assessed as decrease in GSPT1 protein level by measuring fold change of protein level before and after treatment at 0.1 uM measured after 3 hrs relative to control.

Another experiment relates to RS4-11. The experiment is described as follows: Antiproliferative activity against human RS4:11 cells expressing wild type p53 assessed as MDM2-independent cell growth inhibition after 4 days by WST-8 assay. Format: functional, cell-based. Conditions: RS4-11, 96 h. The procedure, abridged: as §2
A general note: Formazan colour is commonly taken as a measure of viable cells.

The target of experiment [8] is Cellular tumor antigen p53 (Homo sapiens) (UniProt P04637). The experiment is described as follows: Activation of p53 in human RS4:11 cells assessed as increase in BAX mRNA expression at 3 nM after 1 to 2 hrs by qRT-PCR analysis. Format: cell-based. In short, it runs like this: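 RS4;11 cells (RPMI 1640, 10% FBS, 37 °C, 5% CO2) treated with 3 nM or 10 nM compound; total RNA extracted and mRNA of p53 targets MDM2, CDKN1A, PUMA and BAX quantified by qRT-PCR. Mean ± standard error from at least three independent experiments.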
Chain of Cellular tumor antigen p53 (Homo sapiens) (P04637 whole entry, looked up): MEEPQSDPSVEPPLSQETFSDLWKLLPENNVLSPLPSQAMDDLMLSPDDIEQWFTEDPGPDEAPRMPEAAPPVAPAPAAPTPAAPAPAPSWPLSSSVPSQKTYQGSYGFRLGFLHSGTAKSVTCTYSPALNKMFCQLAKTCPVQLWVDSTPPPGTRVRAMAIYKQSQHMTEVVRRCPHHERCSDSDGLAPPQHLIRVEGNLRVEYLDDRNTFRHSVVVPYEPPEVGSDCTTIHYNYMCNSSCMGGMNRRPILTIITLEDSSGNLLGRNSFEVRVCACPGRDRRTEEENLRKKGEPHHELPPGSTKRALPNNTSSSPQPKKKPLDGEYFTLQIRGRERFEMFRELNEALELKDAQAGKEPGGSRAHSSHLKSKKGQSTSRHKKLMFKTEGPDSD

Experiment [9] relates to MDA-MB-468. The experiment is described as follows: Antiproliferative activity against human MDA-MB-468 cells harboring mutant p53 assessed as cell growth inhibition without interaction with cereblon after 4 days by WST-8 assay. Format: functional, cell-based. Conditions: MDA-MB-468, 96 h.
The subject of experiment [10] is MDA-MB-468. The experiment is described as follows: Antiproliferative activity against human MDA-MB-468 cells assessed as cell growth inhibition after 4 days in presence of control siRNA for 2 days followed by compound treatment by WST-8 assay. Format: functional, cell-based. In short, it runs like this: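 MDA-MB-231 or MDA-MB-468 cells transfected for 2 days using Lipofectamine RNAiMAX with MDM2 siRNA, one of two CRBN siRNAs, or non-targeting control siRNA. Compound then added and growth read by WST-8 at 450 nm.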

In experiment [11] the target is T1, Protein cereblon/Eukaryotic peptide chain release factor GTP-binding subunit ERF3A/DNA damage-binding protein 1/Cullin-4A (Homo sapiens). The experiment is described as follows: Protac activity at GSPT1/CUL4/DDB1/CRBN in human RS4:11/IRMI-2 cells harboring p53 hotspot mutation Y236H/R249G assessed as effect on GSPT1 mRNA level after 3 hrs by qRT-PCR analysis. Format: cell-based.

The target of experiment [12] is T3, E3 ubiquitin-protein ligase Mdm2. The experiment is described as follows: Induction of MDM2 degradation in human RS4:11 cells assessed as downregulation of MDM2 at 1 to 30 nM after 1 hr by Western blot analysis. Format: cell-based. In short, it runs like this:
as §3
Target sequence in this assay (Q00987 whole entry, looked up, the tested form may be a part): as the sequence (Q00987 whole entry, the tested form may be a part) above

Experiment [13] addresses T1, Protein cereblon/Eukaryotic peptide chain release factor GTP-binding subunit ERF3A/DNA damage-binding protein 1/Cullin-4A (Homo sapiens). The experiment is described as follows: Protac activity at GSPT1/CUL4/DDB1/CRBN in human RS4:11/IRMI-2 cells harboring p53 hotspot mutation Y236H/R249G assessed as decrease in GSPT1 protein level after 2 hrs by Western blot analysis. Format: cell-based. In short, it runs like this:
as §1

In experiment [14] the target is T2, Eukaryotic peptide chain release factor GTP-binding subunit ERF3A. The experiment is described as follows: Induction of GSPT1 degradation in human MDA-MB-231 cells transfected with CRBN siRNA LQ-021086-10-0002 assessed as decrease in GSPT1 protein level at 0.1 uM after 2 to 24 hrs by Western blot analysis. Format: cell-based. The procedure, abridged:
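MDA-MB-231 cells transfected with CRBN or non-targeting siRNA, then exposed to 0.1 μM compound for 2 h or 24 h. Lysed in ice-cold lysis buffer with protease inhibitor; GSPT1 and cereblon probed by Western blot.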

Active and inactive are the calls of the source. The calls are words filed in the database; no cut-off is given here.

T1 sequence (P15170 whole entry, looked up): as the sequence (P15170 whole entry) above
T1 sequence (Q13619 whole entry, looked up): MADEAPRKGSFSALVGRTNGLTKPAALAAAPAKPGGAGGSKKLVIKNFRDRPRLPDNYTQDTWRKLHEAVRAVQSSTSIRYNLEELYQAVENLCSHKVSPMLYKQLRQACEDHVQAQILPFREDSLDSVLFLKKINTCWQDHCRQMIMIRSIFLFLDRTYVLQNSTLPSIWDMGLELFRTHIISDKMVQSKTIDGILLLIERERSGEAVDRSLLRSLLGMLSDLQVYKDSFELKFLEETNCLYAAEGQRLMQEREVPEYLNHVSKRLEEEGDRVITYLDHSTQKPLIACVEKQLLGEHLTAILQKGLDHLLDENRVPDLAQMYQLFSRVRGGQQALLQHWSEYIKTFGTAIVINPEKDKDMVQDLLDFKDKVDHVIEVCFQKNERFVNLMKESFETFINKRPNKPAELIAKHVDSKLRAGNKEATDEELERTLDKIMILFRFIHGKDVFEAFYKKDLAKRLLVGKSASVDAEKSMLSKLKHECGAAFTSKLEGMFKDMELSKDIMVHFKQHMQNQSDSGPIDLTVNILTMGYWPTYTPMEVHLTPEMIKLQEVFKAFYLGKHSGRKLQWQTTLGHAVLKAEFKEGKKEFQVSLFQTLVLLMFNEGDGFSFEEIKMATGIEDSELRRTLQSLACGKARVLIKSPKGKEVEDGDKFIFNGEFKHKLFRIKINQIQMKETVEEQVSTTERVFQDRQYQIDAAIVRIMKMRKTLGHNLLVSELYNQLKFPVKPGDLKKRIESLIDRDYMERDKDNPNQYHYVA
T1 sequence (Q16531 whole entry, looked up): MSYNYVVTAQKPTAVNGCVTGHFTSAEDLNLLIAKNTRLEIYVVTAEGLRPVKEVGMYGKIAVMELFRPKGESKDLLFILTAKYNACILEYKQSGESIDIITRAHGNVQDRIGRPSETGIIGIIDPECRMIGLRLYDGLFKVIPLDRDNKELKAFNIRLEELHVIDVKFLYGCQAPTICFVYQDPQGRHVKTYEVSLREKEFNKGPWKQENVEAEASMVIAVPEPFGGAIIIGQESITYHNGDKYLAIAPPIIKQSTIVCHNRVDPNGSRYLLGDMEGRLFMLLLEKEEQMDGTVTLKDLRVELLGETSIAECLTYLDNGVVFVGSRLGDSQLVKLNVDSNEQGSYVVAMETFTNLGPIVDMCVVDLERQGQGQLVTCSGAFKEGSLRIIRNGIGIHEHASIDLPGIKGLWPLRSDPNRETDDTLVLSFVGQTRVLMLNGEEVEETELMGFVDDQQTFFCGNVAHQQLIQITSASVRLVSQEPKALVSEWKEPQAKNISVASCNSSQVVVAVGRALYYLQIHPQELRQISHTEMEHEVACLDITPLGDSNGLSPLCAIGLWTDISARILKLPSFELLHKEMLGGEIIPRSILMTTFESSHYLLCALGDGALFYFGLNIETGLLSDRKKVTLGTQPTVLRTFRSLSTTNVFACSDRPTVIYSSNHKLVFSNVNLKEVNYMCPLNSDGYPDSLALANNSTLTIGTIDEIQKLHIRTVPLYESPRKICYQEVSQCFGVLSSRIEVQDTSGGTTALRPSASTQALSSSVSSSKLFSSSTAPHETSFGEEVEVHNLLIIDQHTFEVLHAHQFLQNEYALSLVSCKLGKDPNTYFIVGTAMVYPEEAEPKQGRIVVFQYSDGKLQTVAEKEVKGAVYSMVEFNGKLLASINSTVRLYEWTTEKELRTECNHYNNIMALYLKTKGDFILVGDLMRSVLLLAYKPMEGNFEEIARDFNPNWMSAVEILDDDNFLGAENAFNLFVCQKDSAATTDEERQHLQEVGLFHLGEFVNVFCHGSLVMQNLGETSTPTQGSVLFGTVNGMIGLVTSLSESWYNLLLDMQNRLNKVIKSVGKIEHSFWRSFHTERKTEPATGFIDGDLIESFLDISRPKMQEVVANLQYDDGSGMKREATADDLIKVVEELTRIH
T1 sequence (Q96SW2 whole entry, looked up): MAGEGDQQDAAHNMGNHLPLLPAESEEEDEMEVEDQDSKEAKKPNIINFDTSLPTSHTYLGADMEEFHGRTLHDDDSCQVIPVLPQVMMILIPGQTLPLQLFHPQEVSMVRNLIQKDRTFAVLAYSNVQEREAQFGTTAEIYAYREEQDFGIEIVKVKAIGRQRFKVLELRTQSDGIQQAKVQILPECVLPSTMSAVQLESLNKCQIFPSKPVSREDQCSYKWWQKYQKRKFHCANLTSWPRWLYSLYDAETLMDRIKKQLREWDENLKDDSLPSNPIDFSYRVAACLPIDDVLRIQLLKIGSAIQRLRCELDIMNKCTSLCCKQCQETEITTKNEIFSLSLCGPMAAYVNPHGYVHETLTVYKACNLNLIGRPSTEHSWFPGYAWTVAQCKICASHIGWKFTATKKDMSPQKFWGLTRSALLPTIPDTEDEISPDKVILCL

In general, IC50 refers to the concentration at which inhibition is half-maximal. For `O=C1CCC(N2Cc3c(CCCCCNC(=O)[C@@H]4NC5(CCCCC5)[C@@]5(C(=O)Nc6cc(Cl)ccc65)[C@H]4c4cccc(Cl)c4F)cccc3C2=O)C(=O)N1` (stereo partly specified), the outcome in [1], in experiment [2], in experiment [4], in experiment [6], in experiment [8] and in [11] was inactive. Further, the outcome in experiment [12] and in [14] was inactive. Besides, the IC50 amounted to 0.0675 µM in experiment [3]; 0.0079 µM in the experiment on MV4-11; 0.0023 µM in the experiment with RS4-11; 0.0264 µM in the experiment on MDA-MB-468 [9]; 0.0311 µM in the experiment with MDA-MB-468 [10]. Further, in experiment [5], the Activity entry was “Dose-dependent effect”. For the same molecule, the fold change in experiment [7] amounted to 3.7. In experiment [13], the result was Active.
